# Bioassay records deposited in PubChem BioAssay by several laboratories.
# Shown are actives, neighbours in structure and some others; about 1.4% of the full set was active somewhere.
# CAL PDZ FP-1 – CAL PDZ (human) peptide binding inhibition | purified CAL PDZ, TMR-peptide fluorescence polarization, 1 h | 0.92% of 300,000 active | inhibition, % at 24.9 µM | AID 602252 | Q9HD26;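 active = mean inhibition of at least 30% with at least half of replicates also reaching 30%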;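 note: 0% = DMSO neutral control and 100% = excess unlabeled competitor peptide PRC23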
# TbMetRS inhib – blocks T. brucei methionyl-tRNA synthetase activity | purified T. brucei MetRS, ATP depletion, Kinase-Glo luminescence | inhibition, % at 11.9 µM | 0.4% of 360,000 active;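 active = inhibition above a per-plate cutoff of the control wells' mean inhibition plus 3 SD, cut at about 5.5% in these data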;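 note: 0% = DMSO wells median and 100% = median of wells with control inhibitor compound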
#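 Assay system: T. brucei methionyl-tRNA synthetase, purified | Medium: HEPES buffer with MgCl2, KCl, DTT, spermine, BSA, pyrophosphatase | Compound: 11.9 µM single point | Incubation: 15 min enzyme-compound preincubation, 2 h reaction, 10 min detection, 25 °C | Measured by: Kinase-Glo luciferase luminescence reporting remaining unconsumed ATP | Measure: % inhibition normalized to control-well medians | Replication: Singlicate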
# CDK5 p35 inh – inhibitors of human CDK5/p35 kinase | Recombinant CDK5/p35, ADP-Glo luminescence, 60 min | inhibition, % at 10 µM | 0.01% of 330,000 active;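 active = highest replicate inhibition of at least 50% and at least 75% of replicates reaching 50%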;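 note: plate controls were DMSO neutral control for no effect and GW8510 at 10 µM for full effect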
# Target sequence (Q00535 whole entry, looked up): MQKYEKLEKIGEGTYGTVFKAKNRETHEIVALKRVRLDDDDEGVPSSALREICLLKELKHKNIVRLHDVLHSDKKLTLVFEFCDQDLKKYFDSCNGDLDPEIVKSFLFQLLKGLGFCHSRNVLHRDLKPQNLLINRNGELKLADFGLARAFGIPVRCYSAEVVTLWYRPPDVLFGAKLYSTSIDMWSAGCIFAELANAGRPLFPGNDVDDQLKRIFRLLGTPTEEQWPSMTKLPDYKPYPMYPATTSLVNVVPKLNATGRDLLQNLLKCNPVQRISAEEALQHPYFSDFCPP
# Target sequence (Q15078 whole entry, looked up): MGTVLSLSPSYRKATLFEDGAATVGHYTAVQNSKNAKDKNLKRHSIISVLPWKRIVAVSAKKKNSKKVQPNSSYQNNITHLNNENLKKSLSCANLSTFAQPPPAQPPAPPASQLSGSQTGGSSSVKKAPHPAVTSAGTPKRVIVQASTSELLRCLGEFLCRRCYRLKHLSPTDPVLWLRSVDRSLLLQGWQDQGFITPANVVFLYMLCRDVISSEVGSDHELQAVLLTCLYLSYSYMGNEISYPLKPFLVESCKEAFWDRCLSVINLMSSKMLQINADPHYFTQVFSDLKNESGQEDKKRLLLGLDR
# PvdQ acylase – blocks Pseudomonas aeruginosa PvdQ acylase activity; purified PvdQ acylase, fluorescence plate reader; inhibition, % at 10 µM; 0.063% of 340,000 active; AID 488965; in the data active = inhibition above about 30%, passing the limit was not always enough;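 note: 0% = vehicle neutral wells and 100% = reference inhibitor wells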
# CAL PDZ FP-2 – blocks peptide binding to human CAL PDZ domain; purified CAL PDZ, TMR-peptide fluorescence polarization, 1 h; inhibition, % at 20 µM; 0.02% of 330,000 active; AID 504414;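 active = highest replicate inhibition of at least 40%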;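 note: plate controls were DMSO neutral control wells for no effect and unlabeled competitor peptide control wells for full effect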
#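 Test system: tagged CAL PDZ domain / Buffer or medium: sodium phosphate/NaCl buffer pH 7.4 with TCEP, IgG, Thesit / Reagent: TMR-labelled reporter peptide T*-PRC34 bound in PDZ groove / Compound dosing: single point, 20 µM / Schedule: 1 h incubation at room temperature before polarization reading / Technique: fluorescence polarization (mP) / Benchmarks: unlabelled peptide, DMSO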
# DYRK1A inh – Dyrk1A (rat) kinase inhibition | Q63470 | ADP-Glo luminescence, NFATc1 peptide | inhibition, % at 12.5 µM | 0.43% of 310,000 active; in the data active = inhibition above about 50%;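 note: plate controls were vehicle with enzyme for no effect and no enzyme for full effect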
# Tb MetRS conf – confirmation of Trypanosoma brucei MetRS inhibitors; shares compounds with TbMetRS inhib; T. brucei MetRS enzyme, luminescence (ATP depletion); inhibition, % at 11.9 µM; 93% of 1,400 active; in the data active = inhibition above about 7%
# Jurkat cytotox – Jurkat T cell cytotoxicity for MetRS hits; shares compounds with TbMetRS inhib; Jurkat cells viability, ATP luminescence; inhibition, % at 8.3 µM; 12% of 1,400 active; AID 624413; in the data active = inhibition above about 15%;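 note: 0% = vehicle and 100% = reference inhibitor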
# Tb MetRS inh FP – orthogonal test for Trypanosoma brucei MetRS inhibitors. shares compounds with TbMetRS inhib. purified T. brucei MetRS, fluorescence polarization. inhibition, % at 11.9 µM. 44% of 1,400 active; in the data active = inhibition above about 17%;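 note: 0% = vehicle wells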
# The depositor's hits bear a star; nt = no result shown.
SMILES,CAL PDZ FP-1,TbMetRS inhib,CDK5 p35 inh,PvdQ acylase,CAL PDZ FP-2,DYRK1A inh,Tb MetRS conf,Jurkat cytotox,Tb MetRS inh FP
Cc1ccc(SCCC(=O)N/N=C/c2ccccc2O)cc1,-5,18*,0,-7,-2,-4,80*,13,51*
CN1CCc2c(sc3nc(NN)n(Cc4ccccc4)c(=O)c23)C1,nt,-1,2,-2,0,18,nt,nt,nt
Cc1cc(C)cc(NC(=S)Nc2ccc3cn[nH]c3c2)c1,-4,0,2,-11,-1,48,nt,nt,nt
N#C/C(=C\c1ccccc1)C(=O)NNS(=O)(=O)c1ccc(Br)cc1,nt,0,-2,-15,0,-2,nt,nt,nt
CC(NC(=O)c1cccc2c1Oc1ccccc1S2)C(=O)O (stereo unspecified),nt,8.7*,nt,nt,nt,nt,11*,-8,2
Cc1ccc(NC(=O)CN(C)C(=O)c2cc(S(=O)(=O)N(C)C)ccc2N2CCCC2)cc1,1,49*,1,7,-3,17,78*,5,52*
CCO[C@H]1OC(C(=O)NCc2nc3ccccc3[nH]2)=C[C@@H](c2ccccc2)[C@@H]1CCCO,-4,1,0,-10,-1,-5,nt,nt,nt
CCCCNC(=O)c1ccccc1NS(=O)(=O)c1ccc2c(c1)OCCO2,-3,-1,1,6,-1,-1,nt,nt,nt
O=C(NC(c1ccc(-c2ccccc2)cc1)c1cnccn1)C1CCN(Cc2ccc3c(c2)OCO3)CC1 (stereo unspecified),nt,0,nt,nt,nt,nt,nt,nt,nt
Cc1cn([C@H]2C[C@H](O)[C@@H](/C=C/C(=O)NCc3ccc4c(c3)OCO4)O2)c(=O)[nH]c1=O,nt,0,nt,nt,nt,nt,nt,nt,nt
Nc1nc(N)c(-c2cccc(C(F)(F)F)c2)c(Cc2cccc(C(F)(F)F)c2)n1,-3,16*,1,-10,0,-4,60*,-6,34*
O=C(Cn1c(=O)oc2ccccc21)Nc1ccc2c(c1)OCCO2,-2,-1,-1,2,-3,-7,nt,nt,nt
COc1ccc(NC(=O)CC2C(=O)N(C)C(=S)N2CCc2ccc(F)cc2)cc1 (stereo unspecified),nt,50*,nt,nt,nt,nt,67*,12,43*
COc1ccc(-c2nn(C)c3sc(C(=O)NCc4ccco4)cc23)cc1OC,-1,0,1,-11,-1,-5,nt,nt,nt
C[C@@H]1CCCCO[C@H](CN(C)S(=O)(=O)c2ccccc2)[C@@H](C)CN([C@H](C)CO)C(=O)c2cc(NC(=O)Cc3ccccc3)ccc2O1,nt,-1,nt,nt,nt,nt,nt,nt,nt
CO[C@@H]1CN(C)C(=O)c2cc(NC(=O)Nc3ccc4c(c3)OCO4)ccc2OC[C@@H](C)N(C)C[C@H]1C,nt,0,nt,nt,nt,nt,nt,nt,nt
CCOC(=O)c1ccc2[nH]c3c(c2c1)CCCC3C(=O)OCC (stereo unspecified),-9,0,-1,-3,0,10,nt,nt,nt
COc1ccc(N2CCN(CCNC(=O)Nc3ccc(Cl)cc3)CC2)cc1,-4,12*,-1,-4,nt,1,25*,7,13
Cc1ccnc(NCc2ccc(Br)cc2)c1,-3,6.0*,0,-5,-1,-3,15*,-1,6
COC(=O)c1ccc(/C=N/Nc2nc3ccccc3[nH]2)cc1,2,2,-1,4,-2,2,nt,nt,nt
Cc1ccc(SCCNC(=S)Nc2cc(C)ccc2C)cc1,-2,0,1,-5,-1,-5,nt,nt,nt
CCCC(C(=O)O)n1c(O)c(C=C2N=c3ccccc3=N2)sc1=S (stereo unspecified),0,5.8*,1,12,-2,1,33*,-6,10
CC(=O)Nc1ccc(CNc2nc3cc(-c4ccsc4)sc3c(=O)n2C)cc1,nt,0,nt,nt,nt,nt,nt,nt,nt
COC(=O)C(Sc1ccc(Cl)cc1)C1SC(=S)N(Cc2ccccc2)C1=O (stereo unspecified),nt,0,nt,nt,nt,nt,nt,nt,nt
CCN1CCCC1CNc1ncnc2c1[nH]c1ccc(Cl)cc12 (stereo unspecified),-10,38*,2,-7,-2,30,59*,2,36*
SMILES,CAL PDZ FP-1,TbMetRS inhib,CDK5 p35 inh,PvdQ acylase,CAL PDZ FP-2,DYRK1A inh,Tb MetRS conf,Jurkat cytotox,Tb MetRS inh FP
OC(c1cc(F)cc(Cl)c1)c1ncc(-c2ccc(Cl)cc2)[nH]1 (stereo unspecified),nt,34*,nt,nt,nt,nt,69*,12,47*
CC1(Cc2ccc(OC(F)(F)F)cc2)C(=O)Nc2ccc(S(=O)(=O)NC3CCCCC3)cc21 (stereo unspecified),nt,1,nt,nt,nt,nt,nt,nt,nt
CCOc1ccc(Cl)cc1-c1cc(C(=O)NCc2cccc(C(F)(F)F)c2)[nH]n1,nt,1,nt,nt,nt,nt,nt,nt,nt
O=C(c1ccc(NC2=NC3CS(=O)(=O)CC3S2)cc1)N1CCN(c2ccccc2)CC1 (stereo unspecified),2,0,-2,-15,-1,5,nt,nt,nt
O=C(Cn1c(NCCCO)nc2ccccc21)c1ccc([N+](=O)[O-])cc1,1,0,-4,-21,0,nt,nt,nt,nt
CC(C)(O)[C@H](O)COc1c2ccoc2cc2oc(=O)ccc12,-4,0,0,6,0,48,nt,nt,nt
O=C(NCc1nc2ccccc2[nH]1)C1=C[C@H](c2ccc3c(c2)OCO3)C[C@H](OCCCCO)O1,-3,69*,0,2,-1,4,89*,-3,76*
O=C(NNC(=S)Nc1ccc(F)cc1)C1CC1c1ccc(Cl)cc1 (stereo unspecified),-5,48*,1,10,-1,-3,66*,6,41*
COc1cccc(/C=N/Nc2nc3ccccc3[nH]2)c1O,4,8.8*,-1,-6,-1,5,10*,96*,7
O=C(Nc1ccc(F)cc1)C1CC(=O)n2c(nc3ccccc32)N1 (stereo unspecified),1,18*,0,-6,-1,-4,34*,1,12
Cc1ccc2nc(-c3ccco3)c(CC(C)(C)C)n2c1,nt,-1,nt,nt,nt,nt,nt,nt,nt
Nc1ccccc1Nc1cc(-c2ccccc2)[nH]n1,3,5.8*,3,11,1,-2,5,96*,-4
COc1ccc(C2=Nc3ccccc3NC(=O)C2N(CCc2ccccc2)C(=O)c2cccs2)cc1 (stereo unspecified),nt,0,nt,nt,nt,nt,nt,nt,nt
O=C(NNC(=O)c1cc2ccccc2[nH]1)OCc1ccccc1,-4,13*,-2,-4,0,-7,46*,-12,19*
O=C(Cc1ccccc1)Nc1nc2ccccc2[nH]1,-2,2,1,-11,-3,6,nt,nt,nt
COc1ccccc1N(C)S(=O)(=O)c1ccc(C(=O)N(C)Cc2cccc(F)c2)cc1,nt,0,nt,nt,nt,nt,nt,nt,nt
